Measurements from ChEMBL document CHEMBL1157693, “Microwave assisted synthesis and antimicrobial activity of 2-quinoxalinone-3-hydrazone derivatives” (2010).
≈ marks a conversion by molar mass, not a printed value. Calls of active or inactive are those of the source. The calls are words filed in the database; no cut-off is given here.

What was measured:
Assay type in all cases: functional
Staphylococcus aureus [1] = test: Antibacterial activity against Staphylococcus aureus NCIB 8588 after 72 hrs; conditions: NCIB 8588, 72 h
How it was run: (§1)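 MIC by the Russell and Furr method, run on selected Gram-positive and Gram-negative strains. Once the agar had set and its surface had dried, nutrient agar plates were streaked with overnight broth cultures. They were incubated at 37 °C for up to 72 h and scored for presence or absence of growth.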

Bacillus cereus [2] = test: Antibacterial activity against Bacillus cereus NCIB 6349 after 72 hrs; conditions: NCIB 6349, 72 h; how it was run: as §1
Bacillus subtilis [3] = test: Antibacterial activity against Bacillus subtilis NCIB 3610 after 24 hrs by agar well diffusion method; further: test concentration or dose not given here
How it was run: (§2)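 Agar well diffusion. Clinical isolates were first checked for viability, then grown in nutrient broth for 8 h at 37 °C. About 0.2 ml of broth culture was mixed into 18 ml molten diagnostic sensitivity test agar cooled to 45 °C and poured into plates. Compounds in DMSO went into bored wells, with streptomycin as reference. Plates stood 1 h for diffusion, then were incubated upright at 37 °C for 24 h. Clear inhibition zones were read in mm.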

Bacillus anthracis [4] = test: Antibacterial activity against Bacillus anthracis after 72 hrs
Escherichia coli [5] = test: Antibacterial activity against Escherichia coli NCIB 86 after 24 hrs by agar well diffusion method; how it was run: as §2; further: test concentration or dose not given here
Pseudomonas aeruginosa = test: Antibacterial activity against Pseudomonas aeruginosa NCIB 950 after 24 hrs by agar well diffusion method; how it was run: as §2; further: test concentration or dose not given here
Pseudomonas fluorescens = test: Antibacterial activity against Pseudomonas fluorescens NCIB 3756 after 24 hrs by agar well diffusion method; how it was run: as §2; further: test concentration or dose not given here
Shigella dysenteriae [6] = test: Antibacterial activity against Shigella dysenteriae after 24 hrs by agar well diffusion method
Escherichia coli [7] = test: Antibacterial activity against Escherichia coli NCIB 86 after 72 hrs; conditions: NCIB 86, 72 h; how it was run: as §1
Bacillus anthracis [8] = test: Antibacterial activity against Bacillus anthracis after 24 hrs by agar well diffusion method
Bacillus subtilis [9] = test: Antibacterial activity against Bacillus subtilis NCIB 3610 after 72 hrs; conditions: NCIB 3610, 72 h; how it was run: as §1
Bacillus cereus [10] = test: Antibacterial activity against Bacillus cereus NCIB 6349 after 24 hrs by agar well diffusion method; how it was run: as §2; further: test concentration or dose not given here
[11] = tested on: Geobacillus stearothermophilus; test: Antibacterial activity against Bacillus stearothermophilus NCIB 8222 after 24 hrs by agar well diffusion method; how it was run: as §2; further: test concentration or dose not given here
Klebsiella pneumoniae [12] = test: Antibacterial activity against Klebsiella pneumoniae NCIB 418 after 72 hrs; conditions: NCIB 418, 72 h; how it was run: as §1
Shigella dysenteriae [13] = test: Antibacterial activity against Shigella dysenteriae after 72 hrs
How it was run: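 MIC by agar dilution: compound-containing nutrient agar was set and surface-dried, then streaked with overnight broth culture of the clinical isolate. Incubated at 37 °C for up to 72 h and scored for presence or absence of growth. Streptomycin was the reference.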

Klebsiella pneumoniae [14] = test: Antibacterial activity against Klebsiella pneumoniae NCIB 418 after 24 hrs by agar well diffusion method; how it was run: as §2; further: test concentration or dose not given here
[15] = tested on: Geobacillus stearothermophilus; test: Antibacterial activity against Bacillus stearothermophilus NCIB 8222 after 72 hrs; conditions: NCIB 8222, 72 h; how it was run: as §1
Staphylococcus aureus [16] = test: Antibacterial activity against Staphylococcus aureus NCIB 8588 after 24 hrs by agar well diffusion method; how it was run: as §2; further: test concentration or dose not given here
Candida albicans = test: Antifungal activity against Candida albicans after 3 days by agar well diffusion method

SMILES | MIC (Staphylococcus aureus [1]) | MIC (Bacillus cereus [2]) | inhibition zone (IZ) (Bacillus subtilis [3]) | MIC (Bacillus anthracis [4]) | inhibition zone (IZ) (Escherichia coli [5]) | inhibition zone (IZ) (Pseudomonas aeruginosa) | inhibition zone (IZ) (Pseudomonas fluorescens) | inhibition zone (IZ) (Shigella dysenteriae [6]) | MIC (Escherichia coli [7]) | inhibition zone (IZ) (Bacillus anthracis [8]) | MIC (Bacillus subtilis [9]) | inhibition zone (IZ) (Bacillus cereus [10]) | inhibition zone (IZ) [11] | MIC (Klebsiella pneumoniae [12]) | MIC (Shigella dysenteriae [13]) | inhibition zone (IZ) (Klebsiella pneumoniae [14]) | MIC [15] | inhibition zone (IZ) (Staphylococcus aureus [16]) | inhibition zone (IZ) (Candida albicans)
CCC(CC)=NNc1nc2ccccc2[nH]c1=O | 62.5 µg/mL (≈ 256 µM) | 7.8 µg/mL (≈ 31.9 µM) | 20 mm | inactive | 15 mm | 0 mm | 0 mm | 0 mm | 31.3 µg/mL (≈ 128 µM) | 0 mm | 31.3 µg/mL (≈ 128 µM) | 28 mm | 25 mm | 31.3 µg/mL (≈ 128 µM) | inactive | 15 mm | 7.8 µg/mL (≈ 31.9 µM) | 10 mm | 18 mm
O=C1Nc2ccc(Cl)cc2/C1=N/Nc1nc2ccccc2[nH]c1=O | 7.8 µg/mL (≈ 23 µM) | 7.8 µg/mL (≈ 23 µM) | 20 mm | 15.6 µg/mL (≈ 45.9 µM) | 19 mm | 0 mm | 0 mm | 10 mm | 15.6 µg/mL (≈ 45.9 µM) | 20 mm | 15.6 µg/mL (≈ 45.9 µM) | 28 mm | 24 mm | 7.8 µg/mL (≈ 23 µM) | 62.5 µg/mL (≈ 184 µM) | 20 mm | 7.8 µg/mL (≈ 23 µM) | 25 mm | 18 mm
CC/C(C)=N\Nc1nc2ccccc2[nH]c1=O | 15.6 µg/mL (≈ 67.7 µM) | 7.8 µg/mL (≈ 33.9 µM) | 16 mm | 62.5 µg/mL (≈ 271 µM) | 21 mm | 0 mm | 0 mm | 0 mm | 31.3 µg/mL (≈ 136 µM) | 12 mm | 31.3 µg/mL (≈ 136 µM) | 25 mm | 17 mm | 62.5 µg/mL (≈ 271 µM) | inactive | 19 mm | 31.3 µg/mL (≈ 136 µM) | 19 mm | 22 mm
O=C1Nc2ccc(Br)cc2/C1=N/Nc1nc2ccccc2[nH]c1=O | 15.6 µg/mL (≈ 40.6 µM) | 62.5 µg/mL (≈ 163 µM) | 13 mm | 125 µg/mL (≈ 325 µM) | 13 mm | 0 mm | 11 mm | 11 mm | 62.5 µg/mL (≈ 163 µM) | 8 mm | 62.5 µg/mL (≈ 163 µM) | 15 mm | 22 mm | 31.3 µg/mL (≈ 81.5 µM) | 125 µg/mL (≈ 325 µM) | 15 mm | 15.6 µg/mL (≈ 40.6 µM) | 20 mm | 15 mm
NNc1nc2ccccc2[nH]c1=O | 125 µg/mL (≈ 710 µM) | 15.6 µg/mL (≈ 88.5 µM) | 20 mm | 15.6 µg/mL (≈ 88.5 µM) | 25 mm | 15 mm | 0 mm | 22 mm | 15.6 µg/mL (≈ 88.5 µM) | 24 mm | 15.6 µg/mL (≈ 88.5 µM) | 28 mm | 15 mm | 125 µg/mL (≈ 710 µM) | 125 µg/mL (≈ 710 µM) | 10 mm | 15.6 µg/mL (≈ 88.5 µM) | 24 mm | 18 mm
C/C(=N\Nc1nc2ccccc2[nH]c1=O)c1cc2cc(Cl)ccc2oc1=O | 15.6 µg/mL (≈ 41 µM) | 7.8 µg/mL (≈ 20.5 µM) | 33 mm | 7.8 µg/mL (≈ 20.5 µM) | 30 mm | 14 mm | 10 mm | 19 mm | 7.8 µg/mL (≈ 20.5 µM) | 25 mm | 7.8 µg/mL (≈ 20.5 µM) | 30 mm | 30 mm | 7.8 µg/mL (≈ 20.5 µM) | 15.6 µg/mL (≈ 41 µM) | 32 mm | 7.8 µg/mL (≈ 20.5 µM) | 32 mm | 14 mm
O=c1[nH]c2ccccc2nc1NN=C1c2ccccc2Cc2ccccc21 | 15.6 µg/mL (≈ 44.3 µM) | 7.8 µg/mL (≈ 22.1 µM) | 12 mm | 31.3 µg/mL (≈ 88.8 µM) | 20 mm | 15 mm | 0 mm | 0 mm | 15.6 µg/mL (≈ 44.3 µM) | 14 mm | 31.3 µg/mL (≈ 88.8 µM) | 25 mm | 18 mm | 7.8 µg/mL (≈ 22.1 µM) | inactive | 21 mm | 15.6 µg/mL (≈ 44.3 µM) | 14 mm | 9 mm
